Test: Toxicity liver stage against HepG2, at 10uM
Assay type: cell-based
Set-up: test concentration 10 uM, cell line HepG2-A16-CD81EGFP
Conditions: human, HepG2-A16-CD81EGFP cells; read-out: INHIBITION
Outline: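 Uninfected HepG2-A16-CD81EGFP cells, 3 × 10^3 per well, 1536-well, plated on prespotted compound at 10 μM final, parasite-free screening media added to match infected plates; puromycin 10 μM positive, DMSO 0.5% negative; run in parallel with 48 h PbLuc assay at 37 °C, 5% CO2; viability by CellTiter-Glo luminescence, normalized to controls.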

| SMILES | cytotoxicity at 10 µM |
| --- | --- |
| CN(C)S(=O)(=O)N1CCN(C(=O)c2cc(-c3ccc(Br)s3)n[nH]2)CC1 | -2.66% |
| O=C(Nc1ccccc1Oc1cccc(F)c1)C1CCS(=O)(=O)C1 (stereo not drawn) | 2.64% |
| Fc1ccc(CN2C[C@@H]3OCCN(CC4CCCO4)[C@@H]3C2)cc1 (stereo partly drawn) | -86.3% |
| Cc1nc(C)n(CC2CN(CCC(=O)N3CCCCC3)CCO2)n1 (stereo not drawn) | -4.64% |
| Cc1csc(C(=O)N2CCC3(CC(N(C)c4ccncn4)C3)C2)c1 (stereo not drawn) | -11.2% |
| CC(C)Oc1ccc(CNC(=O)CCN2C(=O)CCC2=O)cc1F | -7.27% |
| O=C(NCc1cccs1)C1CN(C(=O)c2cccs2)CC12CCOCC2 (stereo not drawn) | -11.5% |
| COCCC(=O)N1CCN(C)c2ncccc2C1 | -8.28% |
| CS(=O)(=O)NCC1OCCc2cn(CC3CC3)nc21 (stereo not drawn) | 8.19% |
| CCC(=O)N1CCC(Cc2ccccc2-c2ccncc2)(C(=O)NC)C1 (stereo not drawn) | -16% |
| COCC1CC2(CCNCC2)CN1Cc1csc(C)n1 (stereo not drawn) | 5.77% |
| OC(CN1CCOCC1)c1ccc(OC(F)(F)F)cc1 (stereo not drawn) | -9.36% |
| CN(CCN1CCOCC1)S(=O)(=O)CC1CCCC1 | 10.2% |
| c1ccc2ncc(CC3CCNC3)cc2c1 (stereo not drawn) | -1.67% |
| Fc1cnc(N2CCc3nnc(COc4ccccn4)n3CC2)nc1 | 8.13% |
| CCC(=O)N1CCN(C(=O)c2ccc(OC)o2)[C@H]2CS(=O)(=O)C[C@H]21 | 0.224% |
| CCOCCCNC(=O)C1(C)CCC(=O)N1Cc1ccccc1F (stereo not drawn) | -5.57% |
| CN(CCN1CCCCC1=O)Cc1cc2cc3c(cc2[nH]c1=O)OCO3 | -6.21% |
| Cc1noc(CN2CC(=O)N(C)c3ccccc3C2=O)n1 | -5.03% |
| CC(C(=O)N(C)C)N1CCc2onc(-c3cccc(F)c3)c2C1 (stereo not drawn) | -6.93% |
| c1ccc2sc(N3CCC4(CCCN4Cc4ncc[nH]4)CC3)nc2c1 | 9.3% |

| SMILES | cytotoxicity at 10 µM |
| --- | --- |
| Cc1[nH]ncc1C(=O)NCC(CO)Cc1ccc(Cl)cc1 (stereo not drawn) | -0.0785% |
| Cc1c(S(=O)(=O)NCC(C)Cn2cc(Cl)cn2)cnn1C (stereo not drawn) | 0.446% |
| CC(C)Cc1cc(NC(=O)c2n[nH]c3ccccc23)n(C)n1 | -15.9% |
| O=C(c1ccnnc1)N1C[C@H]2CCC[C@@H](OCc3cccnc3)[C@@H]2C1 | 5.19% |
| N#Cc1cccc(Cl)c1NC1CCN(CC(N)=O)CC1 | -5.87% |
| O=C(c1csc(-c2ccco2)n1)N1CCN2CCCCC2C1 (stereo not drawn) | 5.6% |
| CCC1(CO)CCCN(c2ncccc2C#N)C1 (stereo not drawn) | -9.06% |
| COc1ccc(CNC(=O)c2ccc(Br)cn2)cc1 | -18% |
| CCN1CCOCC2(C1)CN(C(=O)c1c(C)noc1C)CCO2 (stereo not drawn) | 13.8% |
| CCc1nnc2n1CCN(C(=O)c1ccccc1OCC1CC1)C2 | 2.3% |
| O=C(CCc1ccco1)N1CCC(Nc2cccnn2)CC1 | -20.3% |
| CCN1Cc2ccccc2CC2(CCN(CC(=O)O)CC2)C1=O | -4.87% |
| Cn1nc(Cn2ccnc2)c2c1CN(c1ncccn1)C2 | 5.3% |
| c1cc(C2CCCN2Cc2nnnn2C2CC2)cs1 (stereo not drawn) | -8.86% |
| COc1ccc(CCNC(=O)Nc2cc(C)nn2C)cc1 | -2.87% |
| COc1ccccc1NC(=O)NC1(c2noc(CN(C)C)n2)CCCC1 | -5.22% |
| O=C(CSCc1ccccn1)N(Cc1ccsc1)C1CC1 | -9.8% |
| CCc1nnc2n1CCN(C(=O)CN(C)C1CC1)C2 | -1.28% |
| CCn1cnnc1CNC(=O)N1CCC(CN2CCCCCC2)CC1 | -8.57% |
| CC(C)c1ncc2c(n1)CN(Cc1cccc(C#N)c1)CC2 | -9.03% |
| O=C(NC1CCCCC1)c1ccc(COCC(F)(F)F)o1 | 14.1% |

| SMILES | cytotoxicity at 10 µM |
| --- | --- |
| COCCCC1(C(=O)O)CCCN(Cc2ccccc2C)C1 (stereo not drawn) | -4.58% |
| Cc1cc(NC(=O)CCN2CCCCC2Cn2cccn2)no1 (stereo not drawn) | 2.14% |
| CCCC1(CO)CCCN(c2ncccc2F)C1 (stereo not drawn) | -6.83% |
| CN1CCN(C(=O)c2ccc(=O)n(C)c2)Cc2ccccc21 | -10.2% |
| CC(c1ccc(S(N)(=O)=O)cc1)N(C)C(=O)c1ccccc1I (stereo not drawn) | -0.629% |
| c1cnn(CC2CCCCN2Cc2nc(-c3ccoc3)no2)c1 (stereo not drawn) | -5.22% |
| Cc1ncc2c(n1)CN(CC(=O)Nc1cccnc1)CC2 | 0.66% |
| O=C(c1cc(C2CC2)[nH]n1)N1CCN(Cc2ccncc2)CC1 | -10.9% |
| CC(C)c1cc(NCC(O)c2ccccn2)n2nccc2n1 (stereo not drawn) | 13% |
| CN(CC1(CO)CC1)C(=O)C1CCC(=O)N(Cc2ccc(Cl)cc2)C1 (stereo not drawn) | -5.14% |
| CN(CC(=O)NCC(F)(F)F)C(=O)c1ccc(C(=O)OC(C)(C)C)cc1 | 0.68% |
| CN(Cc1ccc2nsnc2c1)CC1(O)CNCCOC1 (stereo not drawn) | -5.03% |
| COC(=O)[C@H](C)NC(=O)c1cc(-c2cccc(Cl)c2)no1 | -7.25% |
| COCCO[C@H]1CCN(Cc2cccs2)[C@H]1Cc1cccnc1 | -2.23% |
| COc1ccc(CNC(=O)NCCCNS(C)(=O)=O)cc1OC | -10.6% |
| COc1cc2ncn(CC(=O)NCCCN(C)C)c(=O)c2cc1OC | 10% |
| CN(C)c1ccc(CC2COCCN(Cc3nccn3C)C2)nn1 (stereo not drawn) | -10.2% |
| CC(=O)CN1CC2(CCNCC2)COc2ccccc2S1(=O)=O | 3.13% |
| O=C(NCC1CC1)c1cc2c(s1)CCN2C(=O)c1ccc(F)cc1 | 2.55% |
| Cc1nnc([C@]23COC[C@H]2CN(Cc2nccs2)C3)o1 | 0.872% |
| c1cncc(Cc2nnc3n2CCN(CC2CCOC2)CC3)c1 (stereo not drawn) | -2.11% |

| SMILES | cytotoxicity at 10 µM |
| --- | --- |
| O=C(c1cc(=O)[nH]c(=O)[nH]1)N1CCCCC1c1ccc(F)cc1 (stereo not drawn) | -10.2% |
| CCC(C)(C)n1nnnc1C(c1cccs1)N1CCc2ccccc21 (stereo not drawn) | 8.67% |
| CCCN1CCC(N(C)CCC(=O)Nc2ccccc2SC)CC1 | 15.5% |
| CCc1cc2c(N3CCCC(c4cc(C(N)=O)[nH]n4)C3)ncnc2s1 (stereo not drawn) | 3.25% |
| Cc1n[nH]c(C2CN(CC(=O)NCCc3ccccc3C)CCO2)n1 (stereo not drawn) | -3.94% |
| CCc1noc(CN2CCC(NC(=O)c3ccc(C)s3)CC2)n1 | -5.04% |
| Cc1cccc(NC(=O)CN(C)C(=O)c2ccc(-n3cccc3)nc2)n1 | -4.4% |
| Cc1nc(C)c(C)c(NCc2cnn3cccnc23)n1 | 15.5% |
| O=C(C1CCCO1)N1CCC2(CC1)COCCN(Cc1ccncc1)C2 (stereo not drawn) | -81.1% |
| Cc1cc(C)c(CNC(=O)N(C)Cc2ccoc2)c(=O)[nH]1 | -6.02% |
| c1ncn(CC2CCCN(CC3CCCCC3)C2)n1 (stereo not drawn) | 4.61% |
| Cc1nn(C)c2nc(NC(C)c3nnn[nH]3)sc12 (stereo not drawn) | -0.909% |
| O=C1CCC(c2nc(C3CCN(C(=O)Cc4cccs4)CC3)no2)N1 (stereo not drawn) | -2.83% |
| Cc1noc(CN2CCC(Cc3ccc(F)cc3)CC2)n1 | 11.3% |
| CC(C)(C)CC(=O)N1C[C@H]2CCN[C@H]2C1 | 4.19% |
| CCc1nn(-c2cc(Oc3ccccc3)nc(C)n2)c(N)c1C#N | 3.62% |
| O=C(N1CCCC(n2cncn2)C1)C1(c2cccc(F)c2)CC1 (stereo not drawn) | -2.91% |
| CC(C)c1cc(C(=O)N[C@H]2CN(C3CCOCC3)C[C@@H]2C2CC2)no1 | 6.31% |
| c1cncc(CNC2CCc3ncnn3C2)c1 (stereo not drawn) | -7.91% |
| Cn1ncc(C(=O)N2CCN(C(=O)c3ccco3)CC2)c1Cl | 2.88% |

— ChEMBL document CHEMBL4513216, “Probing the Open Global Health Chemical Diversity Library for Multistage-Active Starting Points for Next-Generation Antimalarials” (ACS Infect Dis, 2020)
